Test results as given in ChEMBL document CHEMBL4373638, “Anthranilic amide and imidazobenzothiadiazole compounds disrupt Mycobacterium tuberculosis membrane potential” (Medchemcomm, 2019).
Activity calls are given as the source filed them. The calls are words filed in the database; no cut-off is given here.

Legend:
[1] = test system: Mycobacterium tuberculosis; experiment: Disruption of membrane potential loss in Mycobacterium tuberculosis H37Rv at MBC concentration at pH 4.5 after 15 mins measured at pH 5.6 by DiOC2 probe based fluorescence assay; assay type: functional, organism-based
Procedure, shortened: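 Mid-log Mtb grown in 7H9-OADC-Tw, concentrated to OD590 ~1.0 in 7H9-Tw adjusted to assay pH (6.8 or 5.6), loaded with 15 μM DiOC2 for 20 min at RT, washed, then exposed to 2-fold serial dilutions for 15 min at RT; red (488/650 nm) to green (488/530 nm) fluorescence ratio; CCCP positive, DMSO vehicle controls; representative of two runs.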

HepG2 [2] = experiment: Disruption of mitochondrial membrane potential in human HepG2 cells up to 200 uM after 30 mins by DiOC2 probe based fluorescence assay; assay type: ADME, cell-based; details: hepg2, 0.5 h
HepG2 [3] = experiment: Disruption of mitochondrial membrane potential in human HepG2 cells at less than IC50 concentration after 30 mins by DiOC2 probe based fluorescence assay; assay type: ADME, cell-based; details: hepg2, 0.5 h
[4] = test system: Mycobacterium tuberculosis; experiment: Antitubercular activity against non-replicating Mycobacterium tuberculosis H37Rv assessed as microbial killing at 130 to 260 uM at pH 5.5; assay type: functional, organism-based; details: TDE = time-dependent effect
Procedure, shortened: (§1)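 Non-replicating kill kinetics: late-log H37Rv (OD590 0.6–1.0) resuspended in phosphate citrate buffer with 0.05% tyloxapol, inoculated at ~10⁶ CFU mL⁻¹, compound added (2% DMSO final), incubated standing at 37 °C; aliquots plated for CFU every 7 days, plates counted after 4 weeks at 37 °C.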

[5] = test system: Mycobacterium tuberculosis; experiment: Antitubercular activity against non-replicating Mycobacterium tuberculosis H37Rv assessed as microbial killing at 115 to 230 uM at pH 5.5; assay type: functional, organism-based; details: TDE = time-dependent effect; procedure, shortened: as §1
[6] = test system: Mycobacterium tuberculosis; experiment: Antitubercular activity against non-replicating Mycobacterium tuberculosis H37Rv assessed as microbial killing at 145 to 290 uM at pH 5.5; assay type: functional, organism-based; details: TDE = time-dependent effect; procedure, shortened: as §1
[7] = test system: Mycobacterium tuberculosis; experiment: Antitubercular activity against non-replicating Mycobacterium tuberculosis H37Rv assessed as log reduction in CFU at 10 to 100 uM at pH 4.5 to 6.8 after 7 days; assay type: functional
[8] = test system: Mycobacterium tuberculosis; experiment: Disruption of membrane potential loss in Mycobacterium tuberculosis H37Rv at < MBC concentration at pH 4.5 after 15 mins measured at pH 6.8 by DiOC2 probe based fluorescence assay; assay type: functional, organism-based
[9] = test system: Mycobacterium tuberculosis; experiment: Antitubercular activity against non-replicating Mycobacterium tuberculosis H37Rv assessed as microbial killing at 125 to 250 uM at pH 5.5; assay type: functional, organism-based; details: TDE = time-dependent effect; procedure, shortened: as §1
RAW264.7 = experiment: Cytotoxicity against mouse RAW264.7 cells; assay type: cell-based
[10] = test system: Mycobacterium tuberculosis; experiment: Antitubercular activity against Mycobacterium tuberculosis H37Rv infected in mouse RAW264.7 cells; assay type: functional, organism-based

NC(=O)c1ccccc1NS(=O)(=O)c1ccc(Br)cc1
Activity [1]: inactive | Activity (HepG2 [2]): Non-Toxic

O=[N+]([O-])c1c(Sc2ccccn2)ccc2nsnc12
Activity (HepG2 [3]): Toxic

O=C(Nc1ccccn1)c1ccccc1NS(=O)(=O)c1ccc(Br)cc1
Activity [4]: Tde

O=C(Nc1ccc(Cl)cc1)c1ccccc1NS(=O)(=O)c1ccc(Br)cc1
Activity [5]: Tde

O=C(Nc1ccccc1)c1ccccc1NS(=O)(=O)c1ccc(Br)cc1
Activity [1]: Active | Activity (HepG2 [3]): Toxic

CS(=O)(=O)Nc1ccccc1C(=O)Nc1ccc(Cl)cc1Cl
Activity [6]: Tde

Cc1nnc(Sc2ccc3nsnc3c2[N+](=O)[O-])s1
Activity (HepG2 [3]): Toxic

O=[N+]([O-])c1cc2nc(C(F)(F)F)[nH]c2c2nsnc12
Activity [7]: >4 log10CFU

CN(C(=O)c1ccccc1NS(=O)(=O)c1ccc(Br)cc1)c1ccc(Cl)cc1Cl
Activity [1]: Active | Activity (HepG2 [3]): Toxic | Activity [8]: Active

CCNc1ccccc1C(=O)Nc1ccc(Cl)cc1Cl
Activity [1]: Active | Activity (HepG2 [2]): Non-Toxic

Cc1ccc(S(=O)(=O)Nc2ccccc2C(=O)Nc2ccc(Cl)cc2Cl)cc1
Activity [9]: Tde

CCN(C)c1ccccc1C(=O)Nc1ccc(Cl)cc1Cl
Activity (RAW264.7): Toxic | Activity [10]: Active

O=C(Nc1ccc(Cl)cc1Cl)c1ccccc1NS(=O)(=O)c1ccc(Br)cc1
Activity [1]: Active | Activity [8]: Active

CCCCNC(=O)c1ccccc1NS(=O)(=O)c1ccc(Br)cc1
Activity [1]: Active | Activity (HepG2 [3]): Toxic | Activity [8]: Active
